Measurements: ChEMBL document CHEMBL1136390, “Piperazinyl-linked fluoroquinolone dimers possessing potent antibacterial activity against drug-resistant strains of Staphylococcus aureus” (2003)
Converted amounts (≈) assume the structure as drawn.

What was measured:
Assay type in all cases: functional
Staphylococcus aureus [1] = experiment: Minimum inhibitory concentration tested against Staphylococcus aureus 1199B strain
How it was run: (§1)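 MICs against S. aureus strains were read in µg/mL from a dilution series. Stated error for each MIC is ± one dilution.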

Staphylococcus aureus [2] = experiment: Minimum inhibitory concentration tested against Staphylococcus aureus 1199 strain; how it was run: as §1
Staphylococcus aureus [3] = experiment: Minimum inhibitory concentration tested against methicillin resistant Staphylococcus aureus 494 strain (MRSA 494)
How it was run: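 MIC in µg/mL against drug-resistant S. aureus strains; error stated as ± one dilution.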

Staphylococcus aureus [4] = experiment: Minimum inhibitory concentration tested against vancomycin-insensitive SA (GISA 992 strain); how it was run: as §1
Staphylococcus aureus [5] = experiment: Minimum inhibitory concentration tested against Staphylococcus aureus 1199-3 strain; how it was run: as §1

CCn1cc(C(=O)O)c(=O)c2cnc(N3CCN(Cc4ccc(CN5CCN(c6cc7c(cc6F)c(=O)c(C(=O)O)cn7C6CC6)CC5)cc4)CC3)nc21
MIC (Staphylococcus aureus [1]): < 0.03 µg/mL | MIC (Staphylococcus aureus [2]): < 0.03 µg/mL | MIC (Staphylococcus aureus [3]): 0.125 µg/mL (≈ 0.17 µM) | MIC (Staphylococcus aureus [4]): 2 µg/mL (≈ 2.71 µM) | MIC (Staphylococcus aureus [5]): < 0.03 µg/mL

O=C(O)c1cn(C2CC2)c2cc(N3CCN(Cc4ccc(CN5CCN(c6cc7c(cc6F)c(=O)c(C(=O)O)cn7C6CC6)CC5)cc4)CC3)c(F)cc2c1=O
MIC (Staphylococcus aureus [1]): 0.125 µg/mL (≈ 0.163 µM) | MIC (Staphylococcus aureus [2]): 0.125 µg/mL (≈ 0.163 µM) | MIC (Staphylococcus aureus [3]): 0.125 µg/mL (≈ 0.163 µM) | MIC (Staphylococcus aureus [4]): 4 µg/mL (≈ 5.23 µM) | MIC (Staphylococcus aureus [5]): 0.125 µg/mL (≈ 0.163 µM)

O=C(O)c1cn(C2CC2)c2cc(N3CCN(Cc4cccc(CN5CCN(c6cc7c(cc6F)c(=O)c(C(=O)O)cn7C6CC6)CC5)c4)CC3)c(F)cc2c1=O
MIC (Staphylococcus aureus [1]): 0.125 µg/mL (≈ 0.163 µM) | MIC (Staphylococcus aureus [2]): 0.06 µg/mL (≈ 0.0784 µM) | MIC (Staphylococcus aureus [3]): < 0.03 µg/mL | MIC (Staphylococcus aureus [4]): > 16 µg/mL | MIC (Staphylococcus aureus [5]): 0.06 µg/mL (≈ 0.0784 µM)

O=C(O)c1cn(C2CC2)c2cc(N3CCN(Cc4cccc(CN5CCN(c6cc7c(cc6F)c(=O)c(C(=O)O)cn7C6CC6)CC5)n4)CC3)c(F)cc2c1=O
MIC (Staphylococcus aureus [1]): < 0.03 µg/mL | MIC (Staphylococcus aureus [2]): < 0.03 µg/mL | MIC (Staphylococcus aureus [3]): 0.06 µg/mL (≈ 0.0783 µM) | MIC (Staphylococcus aureus [4]): 8 µg/mL (≈ 10.4 µM) | MIC (Staphylococcus aureus [5]): < 0.03 µg/mL

O=C(O)c1cn(C2CC2)c2cc(N3CCN(C/C=C/CN4CCN(c5cc6c(cc5F)c(=O)c(C(=O)O)cn6C5CC5)CC4)CC3)c(F)cc2c1=O
MIC (Staphylococcus aureus [1]): 0.03 µg/mL (≈ 0.042 µM) | MIC (Staphylococcus aureus [2]): 0.03 µg/mL (≈ 0.042 µM) | MIC (Staphylococcus aureus [3]): 0.125 µg/mL (≈ 0.175 µM) | MIC (Staphylococcus aureus [4]): > 16 µg/mL | MIC (Staphylococcus aureus [5]): 0.06 µg/mL (≈ 0.0839 µM)

CCn1cc(C(=O)O)c(=O)c2cnc(N3CCN(Cc4ccc(CN5CCN(c6ncc7c(=O)c(C(=O)O)cn(CC)c7n6)CC5)cc4)CC3)nc21
MIC (Staphylococcus aureus [1]): 4 µg/mL (≈ 5.64 µM) | MIC (Staphylococcus aureus [2]): 0.5 µg/mL (≈ 0.705 µM) | MIC (Staphylococcus aureus [3]): 2 µg/mL (≈ 2.82 µM) | MIC (Staphylococcus aureus [4]): 8 µg/mL (≈ 11.3 µM) | MIC (Staphylococcus aureus [5]): 0.5 µg/mL (≈ 0.705 µM)

CCn1cc(C(=O)O)c(=O)c2cc(F)c(N3CCN(C/C=C/CN4CCN(c5cc6c(cc5F)c(=O)c(C(=O)O)cn6CC)CC4)CC3)cc21
MIC (Staphylococcus aureus [1]): 0.125 µg/mL (≈ 0.181 µM) | MIC (Staphylococcus aureus [2]): 0.25 µg/mL (≈ 0.362 µM) | MIC (Staphylococcus aureus [3]): 0.125 µg/mL (≈ 0.181 µM) | MIC (Staphylococcus aureus [4]): > 16 µg/mL | MIC (Staphylococcus aureus [5]): 0.125 µg/mL (≈ 0.181 µM)

O=C(O)c1cn(C2CC2)c2cc(N3CCN(Cc4ccc(-c5ccc(CN6CCN(c7cc8c(cc7F)c(=O)c(C(=O)O)cn8C7CC7)CC6)cc5)cc4)CC3)c(F)cc2c1=O
MIC (Staphylococcus aureus [1]): 8 µg/mL (≈ 9.51 µM) | MIC (Staphylococcus aureus [2]): 4 µg/mL (≈ 4.76 µM) | MIC (Staphylococcus aureus [4]): > 16 µg/mL | MIC (Staphylococcus aureus [5]): 8 µg/mL (≈ 9.51 µM)

CCn1cc(C(=O)O)c(=O)c2cc(F)c(N3CCN(Cc4ccc(CN5CCN(c6cc7c(cc6F)c(=O)c(C(=O)O)cn7C6CC6)CC5)cc4)CC3)cc21
MIC (Staphylococcus aureus [1]): 0.06 µg/mL (≈ 0.0797 µM) | MIC (Staphylococcus aureus [2]): < 0.03 µg/mL | MIC (Staphylococcus aureus [4]): 4 µg/mL (≈ 5.31 µM) | MIC (Staphylococcus aureus [5]): < 0.03 µg/mL

CCn1cc(C(=O)O)c(=O)c2cc(F)c(N3CCN(Cc4ccc(CN5CCN(c6cc7c(cc6F)c(=O)c(C(=O)O)cn7CC)CC5)cc4)CC3)cc21
MIC (Staphylococcus aureus [1]): 1 µg/mL (≈ 1.35 µM) | MIC (Staphylococcus aureus [2]): 0.06 µg/mL (≈ 0.081 µM) | MIC (Staphylococcus aureus [3]): 0.06 µg/mL (≈ 0.081 µM) | MIC (Staphylococcus aureus [4]): 4 µg/mL (≈ 5.4 µM) | MIC (Staphylococcus aureus [5]): 0.06 µg/mL (≈ 0.081 µM)

O=C(O)c1cn(C2CC2)c2cc(N3CCNCC3)c(F)cc2c1=O [CIPROFLOXACIN]
MIC (Staphylococcus aureus [1]): 8 µg/mL (≈ 24.1 µM) | MIC (Staphylococcus aureus [3]): 0.5 µg/mL (≈ 1.51 µM) | MIC (Staphylococcus aureus [4]): > 32 µg/mL | MIC (Staphylococcus aureus [5]): 1 µg/mL (≈ 3.02 µM)

CCn1cc(C(=O)O)c(=O)c2cc(F)c(N3CCNCC3)cc21 [NORFLOXACIN]
MIC (Staphylococcus aureus [1]): > 16 µg/mL | MIC (Staphylococcus aureus [2]): 0.5 µg/mL (≈ 1.57 µM) | MIC (Staphylococcus aureus [3]): 2 µg/mL (≈ 6.26 µM) | MIC (Staphylococcus aureus [4]): > 16 µg/mL | MIC (Staphylococcus aureus [5]): 4 µg/mL (≈ 12.5 µM)

CCn1cc(C(=O)O)c(=O)c2cnc(N3CCNCC3)nc21 [PIPEMIDIC ACID]
MIC (Staphylococcus aureus [1]): > 16 µg/mL | MIC (Staphylococcus aureus [2]): > 16 µg/mL | MIC (Staphylococcus aureus [4]): > 16 µg/mL | MIC (Staphylococcus aureus [5]): > 16 µg/mL
